Measurements from BindingDB's records for doi:10.1021/acsmedchemlett.6b00438 (Rhône-Poulenc Rorer, 2017).

Legend:
[1] = molecular target: Phosphatidylinositol 3-kinase regulatory subunit alpha/4,5-bisphosphate 3-kinase catalytic subunit delta isoform (Homo sapiens, UniProt P27986+O00329); experiment: Inhibition of full length recombinant human N-terminal His6-tagged PI3K p110delta/human p85alpha expressed in baculovirus infected sf21 cells using PIP2 as substrate preincubated for 30 mins followed by substrate addition by HTRF assay
[2] = molecular target: T1, Phosphatidylinositol 4,5-bisphosphate 3-kinase catalytic subunit delta isoform (Homo sapiens, UniProt O00329); experiment: Inhibition of PI3Kdelta in human THP1 cells assessed as reduction in MCSF-stimulated akt phosphorylation at Thr308 preincubated for 30 mins followed by MCSF stimulation for 3 mins by ELISA
T1 sequence (O00329 whole entry): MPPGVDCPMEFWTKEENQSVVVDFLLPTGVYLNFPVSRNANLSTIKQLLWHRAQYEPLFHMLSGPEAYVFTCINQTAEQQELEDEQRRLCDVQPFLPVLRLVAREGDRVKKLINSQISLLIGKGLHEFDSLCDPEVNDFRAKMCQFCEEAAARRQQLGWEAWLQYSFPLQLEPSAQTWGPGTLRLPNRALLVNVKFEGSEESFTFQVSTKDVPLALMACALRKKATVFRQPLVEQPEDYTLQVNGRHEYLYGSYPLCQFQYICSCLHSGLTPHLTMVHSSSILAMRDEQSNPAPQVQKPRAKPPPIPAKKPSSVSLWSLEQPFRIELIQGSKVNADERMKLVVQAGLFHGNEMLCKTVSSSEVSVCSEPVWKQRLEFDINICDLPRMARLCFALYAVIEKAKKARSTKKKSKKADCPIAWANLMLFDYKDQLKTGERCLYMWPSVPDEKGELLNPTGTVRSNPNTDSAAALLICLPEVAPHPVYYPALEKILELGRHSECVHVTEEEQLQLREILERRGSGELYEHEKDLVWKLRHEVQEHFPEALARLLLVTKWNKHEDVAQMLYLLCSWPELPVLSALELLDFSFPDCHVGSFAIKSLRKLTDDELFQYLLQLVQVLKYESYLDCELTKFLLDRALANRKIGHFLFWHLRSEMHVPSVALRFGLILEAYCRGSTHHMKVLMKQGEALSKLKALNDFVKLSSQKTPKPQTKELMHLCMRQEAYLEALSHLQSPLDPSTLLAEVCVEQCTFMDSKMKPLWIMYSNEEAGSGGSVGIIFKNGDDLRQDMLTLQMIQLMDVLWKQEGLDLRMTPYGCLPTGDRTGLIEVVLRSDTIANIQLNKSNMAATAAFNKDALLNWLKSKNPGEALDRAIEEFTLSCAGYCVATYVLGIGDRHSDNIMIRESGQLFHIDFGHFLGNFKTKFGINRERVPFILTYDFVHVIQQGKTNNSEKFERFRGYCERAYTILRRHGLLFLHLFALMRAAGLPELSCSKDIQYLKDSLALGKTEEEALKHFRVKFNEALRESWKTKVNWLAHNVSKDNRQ
How it was run: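 THP-1 cells exposed to compound for 30 min, then stimulated with MCSF at EC80 for 3 min; lysates assayed by ELISA for pAkt (Thr308).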

Sequence of Phosphatidylinositol 3-kinase regulatory subunit alpha/4,5-bisphosphate 3-kinase catalytic subunit delta isoform (P27986 whole entry, one chain of several, canonical isoform): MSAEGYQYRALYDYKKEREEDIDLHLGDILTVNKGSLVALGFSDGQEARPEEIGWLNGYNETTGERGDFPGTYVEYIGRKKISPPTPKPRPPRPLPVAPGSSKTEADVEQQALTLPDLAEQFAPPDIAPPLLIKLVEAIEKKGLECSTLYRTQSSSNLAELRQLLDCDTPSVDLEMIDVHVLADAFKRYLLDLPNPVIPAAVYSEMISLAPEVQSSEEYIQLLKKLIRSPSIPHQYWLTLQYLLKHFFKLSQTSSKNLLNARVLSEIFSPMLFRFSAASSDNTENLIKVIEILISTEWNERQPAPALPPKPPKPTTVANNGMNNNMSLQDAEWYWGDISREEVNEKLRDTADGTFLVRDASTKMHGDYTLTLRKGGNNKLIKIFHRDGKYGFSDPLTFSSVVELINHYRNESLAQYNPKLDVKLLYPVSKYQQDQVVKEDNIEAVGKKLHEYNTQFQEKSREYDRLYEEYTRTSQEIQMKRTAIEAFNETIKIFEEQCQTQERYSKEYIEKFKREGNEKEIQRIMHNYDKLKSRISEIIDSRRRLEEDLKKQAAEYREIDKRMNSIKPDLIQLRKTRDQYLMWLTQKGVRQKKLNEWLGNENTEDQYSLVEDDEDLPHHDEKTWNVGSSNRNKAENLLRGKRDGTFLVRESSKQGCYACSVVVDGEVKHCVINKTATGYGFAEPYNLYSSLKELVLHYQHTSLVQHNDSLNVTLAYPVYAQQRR

For `N#Cc1c(N)ncnc1NC(CC(F)(F)F)c1nn2cccc2c(=O)n1-c1ccccc1` (configuration not stated), the IC50 [1] was 0.017 µM and the IC50 [2] was 0.051 µM.
